The values below come from paper PMC4107104 (Hippocampus, 2014).

One assay has as its target recombinant human HDAC 3 (Homo sapiens, UniProt O15379). Kind of assay: HDAC enzyme inhibition assay, HDAC3. Format: biochemical. As to conditions: read-out: In vitro IC50, HD3. In outline:
(§1)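 Recombinant human enzyme incubated at 37°C for 30 min in HDAC assay buffer with 5 μg BSA and fluorogenic substrate 3 (10 μM). Double-strength developer was then added for 20 min at room temperature, and fluorescence was read at ex 360/em 460 nm. The six-point concentration series was run in duplicate. Activity was taken as (F−Fb)/(Ft−Fb), with no-inhibitor as 100% and no-enzyme as 0%, and IC50 came from a sigmoidal nonlinear fit.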

Another assay deals with recombinant human HDAC 1 (Homo sapiens, UniProt Q13547). Kind of assay: HDAC enzyme inhibition assay, HDAC1. Format: biochemical. As to conditions: read-out: In vitro IC50, HD1, NI = no inhibition up to 10 mM tested. In outline:
as §1

Another assay concerns the target T1, recombinant human HDAC 8 (Homo sapiens, UniProt Q9BY41).
T1 sequence (Q9BY41 1-377): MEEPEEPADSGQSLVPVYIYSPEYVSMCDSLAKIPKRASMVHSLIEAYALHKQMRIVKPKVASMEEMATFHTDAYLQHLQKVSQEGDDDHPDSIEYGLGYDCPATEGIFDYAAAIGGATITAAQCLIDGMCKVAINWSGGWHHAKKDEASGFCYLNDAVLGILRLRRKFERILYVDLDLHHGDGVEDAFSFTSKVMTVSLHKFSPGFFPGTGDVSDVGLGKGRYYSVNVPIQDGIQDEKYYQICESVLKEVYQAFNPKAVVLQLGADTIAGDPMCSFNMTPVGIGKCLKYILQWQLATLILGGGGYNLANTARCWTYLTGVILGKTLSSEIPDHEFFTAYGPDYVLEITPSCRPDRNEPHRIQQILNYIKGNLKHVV
Kind of assay: HDAC enzyme inhibition assay, HDAC8. The conditions noted are these: read-out: In vitro IC50, HD8. The format is biochemical. In outline:
as §1

Assay [1] relates to hippocampal histone H3 and H4 acetylation. Kind of assay: Brain/hippocampal histone acetylation after i.p. injection. Format: in vivo, Long-Evans rats.
Another assay deals with recombinant human HDAC 2 (Homo sapiens, UniProt Q92769). Kind of assay: HDAC enzyme inhibition assay, HDAC2. Format: biochemical. The conditions noted are these: read-out: In vitro IC50, HD2. In outline:
as §1

The next assay relates to contextual fear memory. Kind of assay: Contextual fear conditioning, 24 hr retention. The conditions noted are these: 1.2 g/kg i.p. 1 hr prior to CFC training. The format is in vivo, Long-Evans rats.
The target of assay [2] is T2, recombinant human HDAC 11 (Homo sapiens, UniProt Q96DB2).
T2 sequence (Q96DB2 1-347): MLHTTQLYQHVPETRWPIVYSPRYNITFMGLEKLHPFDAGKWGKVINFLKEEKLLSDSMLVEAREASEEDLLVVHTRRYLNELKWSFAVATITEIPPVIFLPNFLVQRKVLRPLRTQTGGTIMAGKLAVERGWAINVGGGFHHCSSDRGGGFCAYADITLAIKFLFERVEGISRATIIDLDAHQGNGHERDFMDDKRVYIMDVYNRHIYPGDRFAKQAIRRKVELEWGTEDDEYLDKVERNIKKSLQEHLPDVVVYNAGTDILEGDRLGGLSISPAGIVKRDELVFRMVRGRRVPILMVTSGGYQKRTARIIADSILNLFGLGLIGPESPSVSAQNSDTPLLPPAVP
Kind of assay: HDAC enzyme inhibition assay, HDAC11. The format is biochemical. The conditions noted are these: read-out: In vitro IC50, HD11. In outline:
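Recombinant human enzyme incubated for 60 min at 37°C in HDAC assay buffer containing 5 μg BSA and substrate 3 at 10 μM. Developer (double strength) was added for 20 min at room temperature, and fluorescence was read at 360/460 nm. Six concentrations were tested in duplicate. Percent activity was normalised between no-inhibitor (100%) and no-enzyme (0%) wells, and IC50 came from sigmoidal nonlinear regression.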

Assay [3] deals with T3, recombinant human HDAC 10 (Homo sapiens, UniProt Q969S8).
T3 sequence (Q969S8 1-669): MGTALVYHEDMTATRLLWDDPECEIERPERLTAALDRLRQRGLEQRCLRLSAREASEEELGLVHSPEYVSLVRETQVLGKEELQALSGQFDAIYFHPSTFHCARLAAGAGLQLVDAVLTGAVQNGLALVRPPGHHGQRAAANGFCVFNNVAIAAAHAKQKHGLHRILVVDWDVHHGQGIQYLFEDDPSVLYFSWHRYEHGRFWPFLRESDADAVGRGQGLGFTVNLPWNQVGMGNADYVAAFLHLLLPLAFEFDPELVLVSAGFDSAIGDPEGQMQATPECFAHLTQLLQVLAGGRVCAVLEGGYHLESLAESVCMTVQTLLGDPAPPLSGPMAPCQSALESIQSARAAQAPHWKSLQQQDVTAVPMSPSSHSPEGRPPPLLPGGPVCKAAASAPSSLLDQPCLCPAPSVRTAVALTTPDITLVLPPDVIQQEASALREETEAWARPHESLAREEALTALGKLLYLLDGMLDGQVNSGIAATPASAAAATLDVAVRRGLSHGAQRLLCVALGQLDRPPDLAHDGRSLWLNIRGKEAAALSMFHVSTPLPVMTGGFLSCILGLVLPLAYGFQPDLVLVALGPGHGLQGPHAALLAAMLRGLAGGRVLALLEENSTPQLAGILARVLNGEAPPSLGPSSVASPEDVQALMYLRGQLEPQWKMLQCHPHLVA
Kind of assay: HDAC enzyme inhibition assay, HDAC10. As to conditions: read-out: In vitro IC50, HD10. Format: biochemical. In outline:
as §1

Each structure is given as a SMILES string.

recombinant human HDAC 2, sequence (Q92769 whole entry): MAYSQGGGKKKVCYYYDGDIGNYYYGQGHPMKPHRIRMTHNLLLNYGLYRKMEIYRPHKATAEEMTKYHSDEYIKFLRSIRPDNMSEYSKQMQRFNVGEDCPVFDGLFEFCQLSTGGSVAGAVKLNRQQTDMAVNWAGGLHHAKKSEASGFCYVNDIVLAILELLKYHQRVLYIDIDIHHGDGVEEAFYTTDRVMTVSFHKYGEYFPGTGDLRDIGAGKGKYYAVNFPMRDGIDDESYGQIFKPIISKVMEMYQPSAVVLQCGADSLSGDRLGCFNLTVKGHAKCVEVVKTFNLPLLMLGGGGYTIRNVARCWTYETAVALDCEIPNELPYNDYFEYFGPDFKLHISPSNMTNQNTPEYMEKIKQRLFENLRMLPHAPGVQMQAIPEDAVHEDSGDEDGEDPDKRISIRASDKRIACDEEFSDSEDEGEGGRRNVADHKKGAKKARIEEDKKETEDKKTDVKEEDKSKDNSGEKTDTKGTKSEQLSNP
recombinant human HDAC 1, sequence (Q13547 whole entry): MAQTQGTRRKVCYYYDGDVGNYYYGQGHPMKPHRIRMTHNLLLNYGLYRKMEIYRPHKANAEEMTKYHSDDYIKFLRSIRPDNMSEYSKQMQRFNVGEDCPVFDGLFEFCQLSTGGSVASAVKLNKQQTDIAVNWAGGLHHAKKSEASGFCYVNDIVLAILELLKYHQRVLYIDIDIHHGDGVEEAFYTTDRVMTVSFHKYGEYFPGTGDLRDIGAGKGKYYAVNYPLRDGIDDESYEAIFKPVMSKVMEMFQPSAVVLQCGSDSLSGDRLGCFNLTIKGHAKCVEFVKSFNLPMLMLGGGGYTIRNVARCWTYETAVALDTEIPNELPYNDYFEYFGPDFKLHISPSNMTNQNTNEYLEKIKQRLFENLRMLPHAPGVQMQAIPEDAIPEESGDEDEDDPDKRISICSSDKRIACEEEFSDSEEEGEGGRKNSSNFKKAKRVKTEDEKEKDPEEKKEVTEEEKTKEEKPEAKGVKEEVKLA
recombinant human HDAC 3, sequence (O15379 whole entry): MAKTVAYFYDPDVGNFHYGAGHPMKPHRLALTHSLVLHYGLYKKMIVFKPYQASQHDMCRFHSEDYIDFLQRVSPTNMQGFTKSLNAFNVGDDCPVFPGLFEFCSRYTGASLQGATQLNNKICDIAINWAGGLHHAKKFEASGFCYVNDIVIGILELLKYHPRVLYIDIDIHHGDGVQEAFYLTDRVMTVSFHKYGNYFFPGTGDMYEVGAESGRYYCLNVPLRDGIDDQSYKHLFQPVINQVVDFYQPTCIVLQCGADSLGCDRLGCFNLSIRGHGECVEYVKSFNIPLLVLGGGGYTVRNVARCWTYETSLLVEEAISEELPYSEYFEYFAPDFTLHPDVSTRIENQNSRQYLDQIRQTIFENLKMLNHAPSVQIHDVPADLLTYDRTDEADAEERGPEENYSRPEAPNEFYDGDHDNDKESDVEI
recombinant human HDAC 3, sequence (Q9Y618 395-489 partner limits assumed): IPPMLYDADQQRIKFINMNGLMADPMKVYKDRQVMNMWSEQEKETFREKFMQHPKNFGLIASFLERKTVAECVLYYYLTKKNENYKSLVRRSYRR

Turning to `CCCC(=O)[O-].[Na+]` [NaB, sodium butyrate], the IC50 – broadly, the concentration that gives 50% inhibition – came to 126 µM on recombinant human HDAC 3; 330 µM on recombinant human HDAC 1; 611 µM at recombinant human HDAC 8; 118 µM at recombinant human HDAC 2; 565 µM in assay [2]; 543 µM in assay [3]. For the same compound, the “histone H3 and H4 acetylation in whole hippocampus, 30 min” value in assay [1] (30 min after 1.2 g/kg i.p.) was “increasing at 30 min relative to vehicle”. Besides, the “histone H3 and H4 acetylation in whole hippocampus, 60 min” value in assay [1] (60 min after 1.2 g/kg i.p.) is recorded as “returning to baseline levels”. Moreover, the “mean freezing at 24 hr retention test” value in the assay on contextual fear memory was determined as 12.73 s. Further, in the assay on contextual fear memory, the “retention of contextual fear memory at 24 hr” value is recorded as “failed to enhance retention”.
